The list is not random: actives were taken first. Their share in the collection is about 3.1%.
RAM inhibit – yeast RAM network inhibition; S. cerevisiae dse1pr::URA3 reporter, 5-FOA growth OD615, 2 d; analog-sensitive cbk1-as2 kinase mutant strain; inhibition, % at 50 µM; 1.8% of 190,000 active;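 active = inhibition above a set limit, 3 SD over mean compound inhibition, cut at about 8.4% in these data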;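 also: 0% = DMSO-only wells with no growth and 100% = 10 µM 1-NA-PP1 full growth; inhibition rescues growth on 5-FOA so higher OD means more RAM inhibition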
Ins promoter up – MIN6 insulin promoter up-regulation. z-score at 5 µM. MIN6 insulin promoter-GFP reporter, high-content imaging; stronger effect = higher value. 0.3% of 190,000 active;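 active = z-score above 3 at 5 µM with at least 500 cells counted in the well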
Yeast growth inh – reduces growth of yeast BB579 in restrictive medium. S. cerevisiae BB579 growth, OD615, 48 h. inhibition, % at 10 µM. 0.51% of 140,000 active;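 active = inhibition above a set limit, 3 SD over the mean compound inhibition, cut at about 44% in these data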
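Assay system: S. cerevisiae DeaD strain BB579 yeast. Medium: CSMM-D restrictive synthetic medium containing dextrose (glucose). Times: 4 h cell preincubation, 48 h compound exposure, 30 °C humidified. Signal: OD615 turbidity measurement. Benchmarks: positive control amphotericin B 10 µg/mL.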
INS promoter inh – TRM-6 insulin promoter activity inhibition. inhibition, % at 2 µM. 0.9% of 130,000 active. TRM-6 cells, insulin promoter-eGFP reporter, imaging; reporter expression induced with tamoxifen;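 active = inhibition above the mean plus 3 SD, with well images judged a real hit on visual review, cut at about 60% in these data, passing the limit was not always enough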
Yeast life ext – yeast lifespan extension | S. cerevisiae growth with nicotinamide, OD615; deaD strain in restrictive glucose medium | inhibition of the nicotinamide effect, % at 10 µM | 0.68% of 130,000 active;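 active = inhibition above a set limit, placed 3 SD over the median of all compounds, cut at about 26% in these data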;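 also: 0% = nicotinamide-treated wells and 100% = cells grown without nicotinamide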
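System: DeaD-strain S. cerevisiae / Buffer or medium: CSMM-D, restrictive glucose (dextrose) synthetic minimal medium / Probe or stimulus: nicotinamide, 1.5 mM, co-present with compound / Compound: one concentration, 10 µM, DMSO 0.25% / Incubation: 48 h compound exposure at 30 °C, humidified / Technique: optical density (absorbance) at 615 nm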
The depositor's hits bear a star; . = no result given.

SMILES | RAM inhibit | Ins promoter up | Yeast growth inh | INS promoter inh | Yeast life ext
Cc1cccc(COCC(Cc2ccccc2)N2CCN(C(=O)c3ccc(Cl)c(Cl)c3)CCC2=O)c1 (configuration not stated) | 10* | -0.41 | -35 | -32 | 16
COc1ccc(-c2nc(CCNS(=O)(=O)c3ccc4c(c3)OCCO4)cs2)cc1 | 3 | 0.69 | 18 | . | -10
COC(=O)c1ccc(-c2nc3ccccc3[nH]2)cc1 | 3 | 0.28 | -58 | 64* | -4
CC(C)(C)N/N=C/c1c(O)n(-c2ccc(Cl)cn2)c(=O)c2ccccc12 | 8.5* | 0.84 | -34 | -10 | 18
COC(=O)c1sccc1NC(=O)CSc1ccccc1NS(=O)(=O)c1ccc(Cl)cc1 | 4 | . | -7 | 53 | -9
COc1ccc2c(=O)cc(-c3cccnc3)oc2c1OC | . | -0.56 | . | . | .
COCCn1cnc2c1c(=O)n(CC(=O)OCC(=O)NCC(F)(F)F)c(=O)n2Cc1ccccc1 | 1 | 0.36 | -10 | . | -3
Cc1ccc(-n2cnc3cc(NCc4cccs4)ccc32)cc1 | 1 | . | 50* | 7 | -21
COc1ccc(CCCc2nnc(SCc3nc4ccccc4c(=O)[nH]3)n2C)cc1C | 4 | -0.83 | . | . | .
Cc1nn(-c2ccccc2)c(Cl)c1/C=N/Nc1nc2ccccc2n1C | -1 | -0.95 | -32 | 78* | -5
CCOc1ccccc1NC1=C(Cl)C(=O)N(Cc2ccccc2)C1=O | 11* | -1.1 | -17 | 8 | -5
COc1ccc(C2=C(C=C(C#N)C#N)C(c3ccccc3C)c3ccccc3O2)cc1OC (configuration not stated) | 8 | -0.87 | -55 | -30 | 4
Cc1occc1C(=O)Nc1nn[nH]n1 | 0 | 0.65 | -27 | 92* | 4
CCc1ccc2c(c1)c(N=NC1=NC(=O)CS1)c(O)n2C | 5 | -0.3 | -31 | 79* | -21
Cn1c(Cl)c(/C=N/OC(=O)c2ccccc2Cl)c2ccccc21 | 4 | 0.71 | -59 | -233 | -16
Cc1cccn2c(=O)c(C=Nc3ccc(Cl)cc3)c(NCCO)nc12 | 2 | -0.52 | -22 | -105 | 3
CN(C)CCC(=O)c1ccc2c(c1)OCO2 | -2 | . | -22 | 82* | 4
Cn1cc(CN2CCc3ccccc3C2)c2ccccc21 | 0 | -1 | -14 | 81* | 5
COc1ccc(NC(=O)c2csc(Cc3ccc(Cl)cc3)n2)cc1 | 11* | 0.09 | . | -38 | .
CC(C)(C)NC(=O)NC(=O)COC(=O)Cc1coc2ccc3ccccc3c12 | 5 | 0.97 | -52 | -52 | -2
CCOc1cc(/C=N/Nc2ccccc2Cl)ccc1OCC(=O)O | -2 | 0.63 | 96* | . | -9
Cc1nn(C)c(C)c1NC(=O)CC12CC3CC(CC(C3)C1)C2 | 1 | -0.68 | . | . | .
O=C(CSc1nnc(-c2cccnc2)n1Cc1ccco1)NCc1ccc2c(c1)OCO2 | 3 | -1.1 | -9 | -285 | -16
COCCCn1c(=O)/c(=C\c2cccc(OC)c2OC)s/c1=C(/C#N)C(=O)Nc1ccc(C(=O)O)cc1 | . | -0.35 | . | . | .
Clc1ccc2c(NCc3ccco3)ncnc2c1 | 0 | . | -54 | 79* | -14
SMILES | RAM inhibit | Ins promoter up | Yeast growth inh | INS promoter inh | Yeast life ext
CCCCC(=Nc1ccc(N)cc1)C1=C(O)C(C(=O)OC)C(C)(C)CC1=O (configuration not stated) | -1 | 0.15 | -62 | -30 | 72*
O=C(O)c1ccccc1C(=O)NCC(O)c1ccccc1 (configuration not stated) | . | -0.01 | . | . | .
C#CCNC(=O)C1=C[C@H](c2csc3ccccc23)C[C@H](OCc2ccc(CO)cc2)O1 | 8.5* | 0.34 | . | . | .
Cc1nc2ccc(S(=O)(=O)NCC(=O)NC(C)c3ccccc3)cc2s1 (configuration not stated) | 2 | -0.23 | . | . | .
O=S(=O)(NCCC1CC1(Cl)Cl)c1ccccc1 (configuration not stated) | . | -0.21 | . | . | .
Cc1c(NC(=O)CN2C(=O)NC3(CCCCC3)C2=O)c(=O)n(-c2ccccc2)n1C | 1 | -0.28 | . | 8 | .
Cc1ccc(N2C(=O)CC(NNC(=O)Cc3ccc(F)cc3)C2=O)cc1Cl (configuration not stated) | . | 0.58 | . | . | .
Nc1nc(-c2ccco2)nn1S(=O)(=O)c1ccccc1 | 2 | 0.15 | . | 7 | .
CCCCCCN1CC(C(=O)OCC)C(=O)C1=O (configuration not stated) | -1 | 0.29 | -4 | . | 50*
CCOc1cc(/C=N/NC(=O)c2ccc(-c3csc(Nc4ccc(C)cc4)n3)cc2)ccc1OCC(=O)O | 8.9* | -0.54 | . | 6 | .
CSc1nc(-c2ccc(Cl)cc2)nn1C(=O)c1ccccc1 | 5 | -1.2 | -52 | 79* | 0
O=C(NC(NC(=S)Nc1c(Cl)cccc1Cl)C(Cl)(Cl)Cl)OCc1ccccc1 (configuration not stated) | 3 | -0.04 | -15 | 41 | 2
COc1cc(S(=O)(=O)Nc2ccc(C)cc2)ccc1N=Cc1c(C)[nH]n(-c2ccccc2)c1=O | 6 | 0.44 | -37 | 72* | 4
O=c1cc(O)c2c(=O)n(-c3ccccc3)c3ccccc3c2o1 | 4 | 1.4 | -3 | . | 24
Cn1c(CSc2nc3ccccc3s2)nnc1SCC(=O)NCCCN1CCOCC1 | 1 | . | -34 | -453 | .
O=C(O)c1cnc(-c2ccccc2)nc1Oc1ccc(Cl)cc1 | 3 | -0.89 | . | . | .
C=CCN(C(=O)CNC(=O)c1ccco1)C(C(=O)NC1CCCCC1)c1ccc(F)cc1 (configuration not stated) | 4 | -0.17 | 9 | -3 | -26
O=C(Nc1ccccc1)C1=C[C@@H](c2ccc(C(F)(F)F)cc2)C[C@@H](OCc2ccc(CO)cc2)O1 | 9.7* | -1.1 | . | . | .
CC1(C)CC(=O)C(C(C2=C(O)CC(C)(C)CC2=O)c2ccc([N+](=O)[O-])cc2)C(=O)C1 (configuration not stated) | 2 | -0.19 | -31 | -3 | 38*
Cc1cc(NC(=O)Nc2cc(F)ccc2F)no1 | . | 1.1 | . | . | .
CCCC(=Nc1ccccc1)C1=C(O)C(C(=O)OC)C(C)(C)CC1=O (configuration not stated) | -1 | . | -42 | . | 65
COc1ccc(CNC(=O)Cn2cncn2)cc1OC | 0 | 0.16 | . | 89* | .
CCN1/C(=C/c2cc[n+](CCCS(=O)(=O)[O-])c3ccccc23)Sc2ccccc21 | 1 | 6.1* | . | . | .
CCCNC(=O)OC[C@H]1O[C@H](CCO/N=C(\C)CCN2CCc3nc(-c4ccccc4)c(-c4ccccc4)cc3C2)C=C[C@@H]1Oc1ccc(OC)cc1 | 0 | -1.4 | -57 | 5 | 32*
Fc1ccc(-c2csc(-c3ccncc3)n2)cc1 | 1 | -0.18 | . | -15 | .
CN(C)/C=C(/C#N)C(=O)c1cccc(Oc2ccc(C(C)(C)C)cc2)c1 | 6 | -0.2 | -68 | -4 | 2
COc1ccc(C(C)NC(=O)c2ccccc2)cc1 (configuration not stated) | -1 | -0.23 | -63 | -3 | 84*
COCCNC(=O)/C=C/c1c(Cl)cccc1Cl | 1 | 0.79 | -9 | 71* | -7
COc1ccc(NC(=O)CSc2cc(C)ccc2C)cn1 | 0 | -0.26 | . | 67 | .

High-throughput results from PubChem BioAssay.
